# Data reported in ChEMBL document CHEMBL1143339, “Design and synthesis of amidoxime derivatives for orally potent C-alkylamidine-based antimalarial agents” (Bioorg Med Chem Lett, 2009).
# pIC50: −log10 of the molar value.
# Legend:
# [1] = system: Plasmodium vinckei petteri; experiment: Antimalarial activity against Plasmodium vinckei petteri 279BY infected Swiss mice (Mus musculus) at daily peroral dose for 4 days; type: functional; conditions: po, 96 h
# Summary of the method: (§1)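 Female Swiss mice infected iv with 10⁷ P. vinckei petteri 279BY parasites (about 0.5% parasitemia on day 1). Dosed ip or orally once daily on days 1–4 post-infection. Parasitemia read on day 5 and expressed as % of untreated control. Three mice per dose; mean ± SEM.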
# Plasmodium falciparum = experiment: Antimalarial activity after 48 hrs against chloroquine-sensitive Plasmodium falciparum Nigerian by [3H]hypoxanthine uptake; type: functional, organism-based
# Summary of the method: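 IC50 against P. falciparum given as the mean of at least two independent experiments, each run in duplicate.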
# [2] = system: Plasmodium vinckei petteri; experiment: Antimalarial activity against Plasmodium vinckei petteri 279BY infected Swiss mice (Mus musculus) at daily intraperitoneal dose for 4 days; type: functional; conditions: ip, 96 h; summary of the method: as §1
# [3] = system: Plasmodium vinckei petteri; experiment: Antimalarial activity against Plasmodium vinckei petteri 279BY infected Swiss mice (Mus musculus) at 20 mg/kg/day intraperitoneal dose over 4 days; type: functional; summary of the method: as §1
# [4] = system: Plasmodium vinckei petteri; experiment: Antimalarial activity against Plasmodium vinckei petteri 279BY infected Swiss mice (Mus musculus) at 120 mg/kg/day peroral dose over 4 days; type: functional; conditions: route oral; summary of the method: as §1
# [5] = system: Plasmodium vinckei petteri; experiment: Antimalarial activity against Plasmodium vinckei petteri 279BY infected Swiss mice (Mus musculus) at 180 mg/kg/day peroral dose over 4 days; type: functional; conditions: route oral; summary of the method: as §1
Compound,ED50 [1] [mg/kg],pIC50 (Plasmodium falciparum),ED50 [2] [mg/kg],Activity [3] [%],Activity [4] [%],Activity [5] [%]
N/C(CCCCCCCCCCCC/C(N)=N/O)=N\O,120,5.46,,,,
CC(=O)O/N=C(/N)CCCCCCCCCCCCC(=N)NOC(C)=O,> 90,5.85,> 10,,,
N=C(CCCCCCCCCCCC/C(N)=N\OC(=O)c1ccccc1)NOC(=O)c1ccccc1,> 90,5.96,> 10,,,
NC(=O)c1nc(CCCCCCCCCCCCc2noc(C(N)=O)n2)no1,,5.15,> 20,,,
N#Cc1nc(CCCCCCCCCCCCc2noc(C#N)n2)no1,,4.00,> 20,,,
CS(=O)(=O)O/N=C(/N)CCCCCCCCCCCCC(=N)NOS(C)(=O)=O,40,8.60,7,,,
O=c1[nH]c(CCCCCCCCCCCCc2nsc(=O)[nH]2)ns1,> 120,7.76,20,50,25,
O=c1[nH]c(CCCCCCCCCCCCc2noc(=O)[nH]2)no1,100,5.04,> 20,,,
CO/N=C(/N)CCCCCCCCCCCCC(=N)NOC,180,5.17,> 20,,,50
CCNC(=O)O/N=C(/N)CCCCCCCCCCCCC(=N)NOC(=O)NCC,90,6.74,> 20,,80,
N=C(CCCCCCCCCCCC/C(N)=N\OC(=O)Nc1ccccc1)NOC(=O)Nc1ccccc1,> 180,,> 20,,,
Cc1c(CCO)sc[n+]1CCCCCCCCCCCC[n+]1csc(CCO)c1C [ALBITIAZOLIUM BROMIDE],,8.66,,,,
N=C(N)CCCCCCCCCCCCC(=N)N [TETRADECANEBIS(IMIDAMIDE)],> 100,,> 10,,,
